Compound activity deposited in PubChem by several laboratories.
EphB4 antag = blocks human EphB4 binding to ephrin-B2; inhibition, % at 7 µM; EphB4 LBD / TNYL-RAW-Alexa532 peptide, fluorescence polarization; 97,000 compounds, 0.15% hits;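 active = inhibition above the screen-wide mean inhibition plus 3 SD, cut at about 15% in these data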
Cav3 T inh = human Cav3.2 channel inhibition, primary screen; AID 449739; 100,000 compounds, 4% hits; O95180; Cav3.2-expressing cells, Fluo-4 calcium fluorescence FDSS; active compounds read low; B-score at 10 µM;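 active = single-dose well whose peak fluorescence ratio is a statistical outlier from its plate by either plate-standardised score or position-corrected B-score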
Rev-RRE block = HIV Rev-RRE protein-RNA interaction inhibition. 97,000 compounds, 0.79% hits. inhibition, % at 8 µM. P05866. Rev peptide-RRE RNA binding, FRET;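 active = inhibition above the screen-wide mean plus 3 SD, cut at about 35% in these data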
Target sequence (P05866 whole entry, looked up): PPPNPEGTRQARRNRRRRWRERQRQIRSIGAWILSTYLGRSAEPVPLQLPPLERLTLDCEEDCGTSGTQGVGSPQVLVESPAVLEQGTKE
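Material: labelled RRE RNA duplex and labelled Rev peptide / Buffer or medium: HEPES pH 7.5 salt buffer with EDTA / Compound dosing: single point, 8 µM final nominal compound concentration / Benchmarks: DMSO low control, neomycin B high control / Timing: 5 min preincubation and 15 min binding, 25 °C / Technique: FRET fluorescence readout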
FAK blocker = inhibitors of human focal adhesion kinase; biochemical FAK kinase activity assay; inhibition, %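 (tested at 7 µM)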; 97,000 compounds, 0.84% hits
PLK1 PBD inh = inhibitors of human Plk1 polo box domain binding | P53350 | AID 693 | Plk1 PBD phosphopeptide binding, fluorescence polarization | 97,000 compounds, 0.13% hits | inhibition, %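 (tested at about 20 µM)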; in the data active = inhibition above about 34%, passing the limit was not always enough
Target sequence (P53350 whole entry, looked up, the tested form may be a part): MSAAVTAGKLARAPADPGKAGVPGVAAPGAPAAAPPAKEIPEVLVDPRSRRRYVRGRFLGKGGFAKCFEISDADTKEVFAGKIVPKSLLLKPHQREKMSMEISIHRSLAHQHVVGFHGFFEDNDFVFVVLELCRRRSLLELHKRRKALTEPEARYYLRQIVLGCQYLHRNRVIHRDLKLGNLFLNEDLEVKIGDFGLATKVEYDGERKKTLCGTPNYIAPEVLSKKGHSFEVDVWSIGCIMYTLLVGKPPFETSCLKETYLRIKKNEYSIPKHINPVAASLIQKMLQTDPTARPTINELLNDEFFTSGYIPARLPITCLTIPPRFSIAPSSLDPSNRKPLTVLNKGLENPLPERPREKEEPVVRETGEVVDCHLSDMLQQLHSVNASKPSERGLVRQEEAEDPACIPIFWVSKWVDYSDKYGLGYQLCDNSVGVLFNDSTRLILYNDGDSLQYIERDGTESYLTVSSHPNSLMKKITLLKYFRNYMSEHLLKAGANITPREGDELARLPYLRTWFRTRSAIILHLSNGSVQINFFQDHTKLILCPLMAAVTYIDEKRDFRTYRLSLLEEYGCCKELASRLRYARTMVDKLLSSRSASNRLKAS
PLK1 kinase inh = PLK1 (human) kinase inhibition | recombinant PLK1 kinase, TR-FRET peptide phosphorylation | inhibition, % at 10 µM | 97,000 compounds, 0.53% hits | AID 619;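 active = inhibition of 50% or more in the single-concentration screen; inactive = inhibition below 50%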
FAK inh confirm = confirmation of human focal adhesion kinase (FAK) inhibitors; 750 compounds, 28% hits; inhibition, % at 7 µM; AID 794; shares compounds with FAK blocker; FAK kinase biochemical inhibition assay
Hits are given with their value. In the library only some 5.3% were active in any assay of this set; here they are far more common. Rule as the data show it, unless noted: active = inhibition above about 19%; inactive = the rest.

`CC(=O)[C@H]1[C@@H]2C(=O)N(c3cccc(Cl)c3)C(=O)[C@@H]2[C@H]2c3ccccc3C=CN21` gave EphB4 antag inactive, Cav3 T inh inactive, Rev-RRE block 60, FAK blocker 23, PLK1 PBD inh inactive, PLK1 kinase inh inactive and FAK inh confirm inactive.
O=C(Nc1ccc(Cl)cc1)N1CCCC1 was read as EphB4 antag inactive, Cav3 T inh inactive, Rev-RRE block inactive, FAK blocker inactive, PLK1 PBD inh inactive and PLK1 kinase inh inactive.
COc1ccc(CN2C3CCCC2CC(NC(=O)Nc2ccccc2)C3)cc1 (centres undefined) was read as EphB4 antag inactive, Cav3 T inh inactive, Rev-RRE block inactive, FAK blocker inactive, PLK1 PBD inh inactive and PLK1 kinase inh inactive.
`COc1ccc(N2Cc3cccc(C(=O)N4CCN(C(=O)c5ccco5)CC4)c3C2=O)cc1` gave EphB4 antag inactive, Cav3 T inh inactive, Rev-RRE block inactive, FAK blocker 49.3, PLK1 PBD inh inactive, PLK1 kinase inh inactive and FAK inh confirm inactive.
Screening CC(C)(C)n1nc(-c2ccc(Cl)cc2)c2c(N)ncnc21 returned EphB4 antag inactive, Cav3 T inh inactive, Rev-RRE block inactive, FAK blocker 26.4, PLK1 PBD inh inactive, PLK1 kinase inh inactive and FAK inh confirm inactive.
Screening O=C(NCC(=O)N(Cc1cccs1)C(C(=O)NC1CCCCC1)c1ccco1)c1ccco1 (centres undefined) returned EphB4 antag inactive, Cav3 T inh inactive, Rev-RRE block inactive, FAK blocker inactive, PLK1 PBD inh inactive and PLK1 kinase inh inactive.
For O=P(O)(O)c1ccccc1OCCCCCOc1ccccc1P(=O)(O)O the results were EphB4 antag inactive, Cav3 T inh inactive, Rev-RRE block inactive, FAK blocker 88, PLK1 PBD inh inactive, PLK1 kinase inh inactive and FAK inh confirm 66.
For Cc1cc(NCCCN)nc(-c2ccccc2O)n1 the results were EphB4 antag inactive, Cav3 T inh inactive, Rev-RRE block inactive, FAK blocker 21, PLK1 PBD inh inactive, PLK1 kinase inh inactive and FAK inh confirm inactive.
Screening Cc1ccc(-n2nc3ccc(NC(=O)c4ccc5c(c4)OCO5)cc3n2)cc1 returned EphB4 antag inactive, Cav3 T inh inactive, Rev-RRE block inactive, FAK blocker 25.4, PLK1 PBD inh inactive, PLK1 kinase inh inactive and FAK inh confirm inactive.
For O=C(Cc1ccc(S(=O)(=O)N2CCOCC2)s1)Nc1nc2c(s1)CCCC2 the results were EphB4 antag inactive, Cav3 T inh inactive, Rev-RRE block inactive, FAK blocker 23, PLK1 PBD inh inactive, PLK1 kinase inh inactive and FAK inh confirm inactive.
`Cc1cccc(Cn2cnc3ccccc32)c1` gave EphB4 antag inactive, Cav3 T inh inactive, Rev-RRE block inactive, FAK blocker inactive, PLK1 PBD inh inactive and PLK1 kinase inh inactive.
Screening Cc1ccccc1-c1ccc(Nc2ccc(N3CCOCC3)cc2)nn1 returned EphB4 antag inactive, Cav3 T inh inactive, Rev-RRE block inactive, FAK blocker 31.0, PLK1 PBD inh inactive, PLK1 kinase inh inactive and FAK inh confirm 32.9.
For Nc1ncnc2oc(-c3ccco3)c(-c3ccco3)c12 the results were EphB4 antag inactive, Cav3 T inh inactive, Rev-RRE block inactive, FAK blocker 54.4, PLK1 PBD inh inactive, PLK1 kinase inh 56.2 and FAK inh confirm 31.9.
`COc1ccc(-c2coc3cc4oc(=O)cc(C)c4cc23)cc1F` gave EphB4 antag inactive, Cav3 T inh inactive, Rev-RRE block inactive, FAK blocker 36, PLK1 PBD inh inactive, PLK1 kinase inh inactive and FAK inh confirm 23.
CCOC(=O)c1ccc(Nc2nc(-c3cccnc3)nc3ccccc23)cc1 was read as EphB4 antag inactive, Cav3 T inh inactive, Rev-RRE block inactive, FAK blocker 21.5, PLK1 PBD inh inactive, PLK1 kinase inh inactive and FAK inh confirm inactive.
For c1coc(-c2nnc3sc(Cc4cccs4)nn23)c1 the results were EphB4 antag inactive, Cav3 T inh inactive, Rev-RRE block inactive, FAK blocker 25, PLK1 PBD inh inactive, PLK1 kinase inh inactive and FAK inh confirm inactive.
For CCN(CC)S(=O)(=O)c1cccc(-c2nnc(C(=O)c3ccc(C(F)(F)F)cc3)o2)c1 the results were EphB4 antag inactive, Cav3 T inh inactive, Rev-RRE block inactive, FAK blocker inactive, PLK1 PBD inh inactive and PLK1 kinase inh inactive.
NC(=O)c1sc2nc3c(c(-c4ccco4)c2c1N)CCC3 was read as EphB4 antag inactive, Cav3 T inh inactive, Rev-RRE block inactive, FAK blocker 34, PLK1 PBD inh inactive, PLK1 kinase inh inactive and FAK inh confirm 20.
Cc1cccc2cc(CN(Cc3nnnn3C3CCCCC3)C3CCCC3)c3nnnn3c12 was read as EphB4 antag inactive, Cav3 T inh inactive, Rev-RRE block inactive, FAK blocker inactive, PLK1 PBD inh inactive and PLK1 kinase inh inactive.
CC1(C)NC(=O)N(CC(=O)O)C1=O was read as EphB4 antag inactive, Cav3 T inh inactive, Rev-RRE block inactive, FAK blocker inactive, PLK1 PBD inh inactive and PLK1 kinase inh inactive.
COc1cccc(C(=O)NC2CC3CCCC(C2)N3CC(=O)Nc2ccccc2)c1 (centres undefined) was read as EphB4 antag inactive, Cav3 T inh inactive, Rev-RRE block inactive, FAK blocker 22, PLK1 PBD inh inactive, PLK1 kinase inh inactive and FAK inh confirm inactive.
O=P(O)(O)c1ccccc1OCc1ccccc1 was read as EphB4 antag inactive, Cav3 T inh inactive, Rev-RRE block inactive, FAK blocker 84, PLK1 PBD inh inactive, PLK1 kinase inh inactive and FAK inh confirm 81.
COc1ccc(O)c(/C=N/NC(=O)c2ccc(OCc3cccc(Br)c3)cc2)c1 was read as EphB4 antag inactive, Cav3 T inh inactive, Rev-RRE block inactive, FAK blocker 19, PLK1 PBD inh inactive, PLK1 kinase inh inactive and FAK inh confirm inactive.
Screening COc1ccc(/C=N/NC(=O)c2ccn[nH]2)cc1COc1ccc(Cl)cc1Cl returned EphB4 antag inactive, Cav3 T inh inactive, Rev-RRE block inactive, FAK blocker 21, PLK1 PBD inh inactive, PLK1 kinase inh inactive and FAK inh confirm inactive.
CC(NC(=O)Cn1nnc(-c2ccncc2)n1)c1ccccc1 (centres undefined) was read as EphB4 antag inactive, Cav3 T inh inactive, Rev-RRE block inactive, FAK blocker inactive, PLK1 PBD inh inactive and PLK1 kinase inh inactive.
Screening COc1ccc2oc(=O)c(-c3nnc(NCc4ccco4)s3)cc2c1 returned EphB4 antag inactive, Cav3 T inh inactive, Rev-RRE block 43.0, FAK blocker 20.8, PLK1 PBD inh inactive, PLK1 kinase inh inactive and FAK inh confirm inactive.
For COC(C[C@@H](O)[C@@H](C)[C@H](O)COCc1ccccc1)OC the results were Cav3 T inh inactive.
Screening O=C(N[C@@H](Cc1ccc(O)cc1)C(=O)O)c1cccnc1 returned Cav3 T inh inactive.
`Cc1ccc(C(=O)Nc2ccc(S(=O)(=O)N3CCc4ccccc4C3)cc2)o1` gave EphB4 antag inactive, Cav3 T inh inactive, Rev-RRE block inactive, FAK blocker inactive, PLK1 PBD inh inactive and PLK1 kinase inh inactive.
CCOc1ccc(S(=O)(=O)Nc2ccccc2SC)c2cccnc12 was read as EphB4 antag inactive, Cav3 T inh inactive, Rev-RRE block inactive, FAK blocker 20.1, PLK1 PBD inh inactive, PLK1 kinase inh inactive and FAK inh confirm inactive.
